ChEMBL document CHEMBL3272325, “Structure-activity relationships of dimeric Catharanthus alkaloids. 1. Deacetylvinblastine amide (vindesine) sulfate” (J Med Chem, 1978)

Legend:
[1] = Antitumor activity against mouse Ridgeway osteogenic sarcoma cells allografted in mouse at 0.5 to 0.8 mg/kg/day, ip; type: functional; conditions: route intraperitoneal
Procedure, shortened: (§1)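 Sulfate salts given ip on days 1-9 against ROS and GLS in mice; tumor growth scored as percent inhibition versus controls (+++ = 75-100%, ++ = 50-75%, ± = under 25%).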

[2] = Antitumor activity against mouse Gardner lymphosarcoma cell allografted in mouse at 0.5 to 0.8 mg/kg/day, ip; type: functional; conditions: route intraperitoneal; procedure, shortened: as §1
[3] = Acute toxicity in ip dosed mouse; type: organism-based; conditions: in vivo
Blood = assay: Biodistribution in po dosed rat blood using [3H]-labeled drug relative to Iv dosing; type: ADME, organism-based; conditions: in vivo
[4] = Antitumor activity against mouse Ridgeway osteogenic sarcoma cells allografted in mouse at 0.5 to 0.7 mg/kg/day, ip; type: functional; conditions: route intraperitoneal; procedure, shortened: as §1
[5] = Antitumor activity against mouse Gardner lymphosarcoma cell allografted in mouse at 0.5 to 0.7 mg/kg/day, ip; type: functional; conditions: route intraperitoneal; procedure, shortened: as §1
[6] = Antitumor activity against mouse P1534(J) cells allografted in mouse assessed as tumor growth inhibition at 0.2 mg/kg/day, ip administered from day 1 to day 9 relative to unreated control; type: functional; conditions: P1534J, route intraperitoneal, read-out: TGI
Procedure, shortened: (§2)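 P1534(J) leukemia implanted subcutaneously in mice. Sulfate salts given ip daily on days 1-9. Read-out was percent inhibition of tumor growth relative to untreated controls. The highest nontoxic dose was recorded.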

[7] = Toxicity in ip dosed mouse allografted with mouse P1534(J) cells administered from day 1 to day 9; type: organism-based; conditions: in vivo, read-out: MNTD; procedure, shortened: as §2
B16 [8] = assay: Antitumor activity against mouse B16 cells allografted in C57Bl/6 mouse assessed as increase in life span at 0.9 mg/kg/day, ip administered on day 1, 5 and 9 measured for 61 days relative to control; type: functional; conditions: route intraperitoneal
Procedure, shortened: (§3)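 C57BL/6 mice implanted ip with 0.5 mL of B16 melanoma brei. Alkaloid sulfate salts given ip on days 1, 5, 9 or on days 5, 9, 13. Percent increase in life span measured against controls; experiment ended at 61 days.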

[9] = Toxicity in ip dosed mouse allografted with mouse p388 cells administered from day 1 to day 9; type: organism-based; conditions: in vivo, read-out: MNTD
Procedure, shortened: (§4)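 P388 ascites implanted ip in mice, 10 animals per group. Sulfate salts given ip either daily on days 1-9 or as a single dose on day 1. Median life span was calculated using all deaths and survivors. Percent increase in life span was taken over untreated controls. The highest nontoxic dose was noted.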

B16 [10] = assay: Antitumor activity against mouse B16 cells allografted in C57Bl/6 mouse assessed as increase in life span at 0.3 mg/kg/day, ip administered on day 1, 5 and 9 measured for 61 days relative to control; type: functional; conditions: route intraperitoneal; procedure, shortened: as §3
P388 [11] = assay: Antitumor activity against mouse P388 cells allografted in mouse assessed as increase in life span at 1.7 mg/kg/day, ip after 1 day; type: functional; conditions: 24 h, route intraperitoneal; procedure, shortened: as §4
B16 [12] = assay: Antitumor activity against mouse B16 cells allografted in C57Bl/6 mouse assessed as increase in life span at 1.2 mg/kg/day, ip administered on day 1, 5 and 9 measured for 61 days relative to control; type: functional; conditions: route intraperitoneal
B16 [13] = assay: Antitumor activity against mouse B16 cells allografted in C57Bl/6 mouse assessed as mean survival time at 0.6 mg/kg/day, ip administered on day 5, […] (reference value: 21.5 days); type: functional; conditions: route intraperitoneal
B16 [14] = assay: Antitumor activity against mouse B16 cells allografted in C57Bl/6 mouse assessed as increase in life span at 0.6 mg/kg/day, ip administered on day 5, 9 and 13 measured for 61 days relative to control; type: functional; conditions: route intraperitoneal; procedure, shortened: as §3
B16 [15] = assay: Antitumor activity against mouse B16 cells allografted in C57Bl/6 mouse assessed as increase in life span at 0.15 mg/kg/day, ip administered on day 5, 9 and 13 measured for 61 days relative to control; type: functional; conditions: route intraperitoneal; procedure, shortened: as §3
B16 [16] = assay: Antitumor activity against mouse B16 cells allografted in C57Bl/6 mouse assessed as mean survival time at 0.6 mg/kg/day, ip administered on day 1, 5 and 9 (reference value: 24.6 days); type: functional; conditions: route intraperitoneal
B16 [17] = assay: Antitumor activity against mouse B16 cells allografted in C57Bl/6 mouse assessed as mean survival time at 0.9 mg/kg/day, ip administered on day 1, 5 and 9 (reference value: 24.6 days); type: functional; conditions: route intraperitoneal
B16 [18] = assay: Antitumor activity against mouse B16 cells allografted in C57Bl/6 mouse assessed as mean survival time at 0.3 mg/kg/day, ip administered on day 1, 5 and 9 (reference value: 24.6 days); type: functional; conditions: route intraperitoneal
B16 [19] = assay: Antitumor activity against mouse B16 cells allografted in C57Bl/6 mouse assessed as increase in life span at 0.3 mg/kg/day, ip administered on day 5, 9 and 13 measured for 61 days relative to control; type: functional; conditions: route intraperitoneal; procedure, shortened: as §3
B16 [20] = assay: Antitumor activity against mouse B16 cells allografted in C57Bl/6 mouse assessed as mean survival time at 0.15 mg/kg/day, ip administered on day 1, 5 and 9 (reference value: 24.6 days); type: functional; conditions: route intraperitoneal
B16 [21] = assay: Antitumor activity against mouse B16 cells allografted in C57Bl/6 mouse assessed as mean survival time at 0.15 mg/kg/day, ip administered on day 5, […] (reference value: 21.5 days); type: functional; conditions: route intraperitoneal
[22] = Antitumor activity against mouse Ridgeway osteogenic sarcoma cells allografted in mouse at 0.3 to 0.4 mg/kg/day, ip; type: functional; conditions: route intraperitoneal
Procedure, shortened: (§5)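 Ridgeway osteogenic sarcoma and Gardner lymphosarcoma in mice, with sulfate salts given ip daily on days 1-9. Tumor growth inhibition versus controls scored in bands: +++ = 75-100%, ++ = 50-75%, ± = under 25%.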

B16 [23] = assay: Antitumor activity against mouse B16 cells allografted in C57Bl/6 mouse assessed as mean survival time at 1.2 mg/kg/day, ip administered on day 5, […] (reference value: 21.5 days); type: functional; conditions: route intraperitoneal
P388 [24] = assay: Antitumor activity against mouse P388 cells allografted in mouse assessed as increase in life span at 1.8 mg/kg/day, ip after 1 day; type: functional; conditions: 24 h, route intraperitoneal; procedure, shortened: as §4
B16 [25] = assay: Antitumor activity against mouse B16 cells allografted in C57Bl/6 mouse assessed as increase in life span at 1.2 mg/kg/day, ip administered on day 5, 9 and 13 measured for 61 days relative to control; type: functional; conditions: route intraperitoneal
[26] = Antitumor activity against mouse Gardner lymphosarcoma cell allografted in mouse at 0.3 to 0.4 mg/kg/day, ip; type: functional; conditions: route intraperitoneal; procedure, shortened: as §5
B16 [27] = assay: Antitumor activity against mouse B16 cells allografted in C57Bl/6 mouse assessed as increase in life span at 0.6 mg/kg/day, ip administered on day 1, 5 and 9 measured for 61 days relative to control; type: functional; conditions: route intraperitoneal; procedure, shortened: as §3
P388 [28] = assay: Antitumor activity against mouse P388 cells allografted in mouse assessed as increase in life span at 0.4 mg/kg/day, ip administered from day 1 to day 9 relative to untreated control; type: functional; conditions: route intraperitoneal; procedure, shortened: as §4
P388 [29] = assay: Antitumor activity against mouse P388 cells allografted in mouse assessed as increase in life span at 0.18 mg/kg/day, ip administered from day 1 to day 9 relative to untreated control; type: functional; conditions: route intraperitoneal; procedure, shortened: as §4
B16 [30] = assay: Antitumor activity against mouse B16 cells allografted in C57Bl/6 mouse assessed as increase in life span at 0.15 mg/kg/day, ip administered on day 1, 5 and 9 measured for 61 days relative to control; type: functional; conditions: route intraperitoneal; procedure, shortened: as §3
[31] = Toxicity in ip dosed mouse allografted with mouse p388 cells after 1 day; type: organism-based; conditions: in vivo, read-out: MNTD; procedure, shortened: as §4
P388 [32] = assay: Antitumor activity against mouse P388 cells allografted in mouse assessed as increase in life span at 6 mg/kg/day, ip after 1 day; type: functional; conditions: 24 h, route intraperitoneal; procedure, shortened: as §4
P388 [33] = assay: Antitumor activity against mouse P388 cells allografted in mouse assessed as increase in life span at 0.6 mg/kg/day, ip administered from day 1 to day 9 relative to untreated control; type: functional; conditions: route intraperitoneal; procedure, shortened: as §4
B16 [34] = assay: Antitumor activity against mouse B16 cells allografted in C57Bl/6 mouse assessed as mean survival time at 0.9 mg/kg/day, ip administered on day 5, 9 and 13 (reference value: 21.5 days); conditions: route intraperitoneal
B16 [35] = assay: Antitumor activity against mouse B16 cells allografted in C57Bl/6 mouse assessed as increase in life span at 0.9 mg/kg/day, ip administered on day 5, 9 and 13 measured for 61 days relative to control; type: functional; conditions: route intraperitoneal; procedure, shortened: as §3
B16 [36] = assay: Antitumor activity against mouse B16 cells allografted in C57Bl/6 mouse assessed as mean survival time at 1.2 mg/kg/day, ip administered on day 1, 5 and 9 (reference value: 24.6 days); type: functional; conditions: route intraperitoneal
P388 [37] = assay: Antitumor activity against mouse P388 cells allografted in mouse assessed as increase in life span at 0.27 mg/kg/day, ip administered from day 1 to day 9 relative to untreated control; type: functional; conditions: route intraperitoneal; procedure, shortened: as §4
B16 [38] = assay: Antitumor activity against mouse B16 cells allografted in C57Bl/6 mouse assessed as mean survival time at 0.3 mg/kg/day, ip administered on day 5, […] (reference value: 21.5 days); type: functional; conditions: route intraperitoneal
P388 [39] = assay: Antitumor activity against mouse P388 cells allografted in mouse assessed as increase in life span at 9 mg/kg/day, ip after 1 day; type: functional; conditions: 24 h, route intraperitoneal; procedure, shortened: as §4
P388 [40] = assay: Antitumor activity against mouse P388 cells allografted in mouse assessed as increase in life span at 4 mg/kg/day, ip after 1 day; type: functional; conditions: 24 h, route intraperitoneal; procedure, shortened: as §4
[41] = Antitumor activity against mouse P1534(J) cells allografted in mouse assessed as tumor growth inhibition at 0.1 mg/kg/day, ip administered from day 1 to day 9 relative to unreated control; type: functional; conditions: P1534J, route intraperitoneal, read-out: TGI; procedure, shortened: as §2

Structure (SMILES): CC[C@]1(O)C[C@@H]2C[C@](C(=O)OC)(c3cc4c(cc3OC)N(C)[C@H]3[C@@](O)(C(N)=O)[C@H](O)[C@]5(CC)C=CCN6CC[C@]43[C@@H]65)c3[nH]c4ccccc4c3CC[N+]([O-])(C2)C1
- TGI [1]: 25%
- TGI [2]: 25%
- LD50 [3]: > 10 mg/kg

Structure (SMILES): CC[C@]1(O)C[C@@H]2CN(CCc3c([nH]c4ccccc34)[C@@](C(=O)OC)(c3cc4c(cc3OC)N(C)[C@H]3[C@@](O)(C(N)=O)[C@H](O)[C@]5(CC)C=CCN6CC[C@]43[C@@H]65)C2)C1 [VINDESINE]
- Drug uptake (Blood): 1%

Structure (SMILES): CC[C@]1(O)C[C@H]2CN(CCc3c([nH]c4ccccc34)[C@@](C(=O)OC)(c3cc4c(cc3OC)N(C)[C@H]3[C@@](O)(C(N)=O)[C@H](O)[C@]5(CC)CCCN6CC[C@]43[C@@H]65)C2)C1.O=S(=O)(O)O
- TGI [4]: 50%
- TGI [5]: 50%

Structure (SMILES): CC[C@]1(O)C[C@H]2CN(CCc3c([nH]c4ccccc34)[C@@](C(=O)OC)(c3cc4c(cc3OC)N(C)[C@H]3[C@@](O)(C(=O)OC)[C@H](O)[C@]5(CC)C=CCN6CC[C@]43[C@@H]65)C2)C1.O=S(=O)(O)O
- inhibition in vivo at 0.2 mg/kg/day [6]: 96%
- MTD [7]: 0.2 mg/kg/day
- ILS at 0.9 mg/kg/day (B16 [8]): 84%
- MTD [9]: 0.6 mg/kg/day
- ILS at 0.3 mg/kg/day (B16 [10]): 100%
- ILS at 1.7 mg/kg/day (P388 [11]): 154%
- ILS at 1.2 mg/kg/day (B16 [12]): 69%
- MST (B16 [13]): 41.1 days
- ILS at 0.6 mg/kg/day (B16 [14]): 91%
- ILS at 0.15 mg/kg/day (B16 [15]): 57%
- MST (B16 [16]): 51.5 days
- MST (B16 [17]): 45.3 days
- MST (B16 [18]): 49.3 days
- ILS at 0.3 mg/kg/day (B16 [19]): 91%
- MST (B16 [20]): 42.1 days
- MST (B16 [21]): 33.7 days
- TGI [22]: 50%
- MST (B16 [23]): 45.2 days
- ILS at 1.8 mg/kg/day (P388 [24]): 159%
- ILS at 1.2 mg/kg/day (B16 [25]): 110%
- TGI [26]: 50%
- ILS at 0.6 mg/kg/day (B16 [27]): 109%
- ILS at 0.4 mg/kg/day (P388 [28]): > 263%
- ILS at 0.18 mg/kg/day (P388 [29]): 136%
- ILS at 0.15 mg/kg/day (B16 [30]): 71%
- MTD at 24 h [31]: 9 mg/kg/day
- ILS at 6 mg/kg/day (P388 [32]): 200%
- ILS at 0.6 mg/kg/day (P388 [33]): > 263%
- MST (B16 [34]): 48.7 days
- ILS at 0.9 mg/kg/day (B16 [35]): 126%
- MST (B16 [36]): 41.5 days
- ILS at 0.27 mg/kg/day (P388 [37]): 181%
- LD50 [3]: 5.8 mg/kg
- MST (B16 [38]): 41.1 days
- ILS at 9 mg/kg/day (P388 [39]): > 263%
- ILS at 4 mg/kg/day (P388 [40]): 218%
- inhibition in vivo at 0.1 mg/kg/day [41]: 41%
